Calls of active or inactive are those of the source. The calls are words filed in the database; no cut-off is given here.
What was measured:
Plasmodium berghei [1] = test: Antimalarial activity against GFP-transfected Plasmodium berghei ANKA infected in mouse assessed as reduction in parasitemia at 10 mg/kg, po qd administered for 4 days measured on day 4 post last dose by flow cytometric analysis relative to control; format: functional; parameters: scale not given: the % may be the effect or the level left
Plasmodium berghei [2] = test: Antimalarial activity against GFP-transfected Plasmodium berghei ANKA infected in mouse assessed as mean survival days at 10 mg/kg, po qd administered for 4 days; format: functional
Method in brief: (§1)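 Mice (n = 3) infected with GFP-transfected P. berghei ANKA. Compound given orally, dissolved in a vehicle containing ethanol and diluted 10× with water. Multi-dose arms were dosed once daily on four consecutive days (4, 24, 48, 72 h post-infection). Parasitaemia was measured by flow cytometry, detection limit 0.1%. Activity is % reduction relative to controls. Survival was followed for 30 days.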

Plasmodium berghei [3] = test: Antimalarial activity against GFP-transfected Plasmodium berghei ANKA infected in mouse assessed as mean survival days at 30 mg/kg, po qd administered for 4 days; format: functional; method in brief: as §1
Plasmodium falciparum [4] = test: Antiplasmodial activity against Plasmodium falciparum W2 infected in human erythrocytes after 48 hrs by [3H]-hypoxanthine incorporation assay; format: functional, organism-based
Plasmodium falciparum [5] = test: Antiplasmodial activity against multidrug-resistant Plasmodium falciparum K1 infected in human erythrocytes after 48 hrs by [3H]-hypoxanthine incorporation assay; format: functional, organism-based
Method in brief: (§2)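 Modified [3H]-hypoxanthine incorporation assay against P. falciparum NF54 (sensitive) and K1 (multidrug-resistant). Values are means of ≥2 or ≥3 independent experiments. The resistance index is the K1 IC50 divided by the NF54 IC50.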

Plasmodium falciparum [6] = test: Resistance index, ratio of IC50 for multidrug-resistant Plasmodium falciparum K1 to IC50 for Plasmodium falciparum W2; format: functional
Plasmodium falciparum [7] = test: Antiplasmodial activity against chloroquine-sensitive Plasmodium falciparum NF54 infected in human erythrocytes after 48 hrs by [3H]-hypoxanthine incorporation assay; format: functional, organism-based; method in brief: as §2
Plasmodium falciparum [8] = test: Resistance index, ratio of IC50 for multidrug-resistant Plasmodium falciparum K1 to IC50 for chloroquine-sensitive Plasmodium falciparum NF54; format: functional; method in brief: as §2
CHO = test: Cytotoxicity against CHO cells by MTT assay; format: cell-based; settings: Cricetulus griseus
Method in brief: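 CHO cells, MTT assay. Stocks 20 mg/mL in DMSO, diluted in complete medium; undissolved samples tested as suspensions. Emetine served as reference (10-fold dilutions, 6 concentrations, lowest 0.001 µg/mL). IC50 derived from full dose–response curves by non-linear fitting.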

[9] = Selectivity index, ratio of IC50 for CHO cells to IC50 for chloroquine-sensitive Plasmodium falciparum NF54; format: toxicity, cell-based; settings: hamster, read-out: Ratio IC50
[10] = Inhibition of beta haematin formation after 5 to 6 hrs by pyridine-ferrichrome method; format: physicochemical
Method in brief: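 Modified β-haematin inhibition assay. Compounds from DMSO stocks, 0–1000 µM final, in duplicate. NP-40 added (30.55 µM). Haematin suspension added to give 0.5 M acetate pH 4.8 and 100 µM haematin, then incubated 5–6 h at 37 °C. Free haeme detected with pyridine/H2O/acetone/0.2 M HEPES pH 7.4 reagent (final pyridine ~5% v/v) plus acetone, and absorbance read.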

Plasmodium berghei [11] = test: Antimalarial activity against GFP-transfected Plasmodium berghei ANKA infected in mouse assessed as reduction in parasitemia at 50 mg/kg, po qd administered for 4 days measured on day 4 post last dose by flow cytometric analysis relative to control; format: functional; parameters: scale not given: the % may be the effect or the level left
Plasmodium berghei [12] = test: Antimalarial activity against GFP-transfected Plasmodium berghei ANKA infected in mouse assessed as mean survival days at 50 mg/kg, po qd administered for 4 days; format: functional; method in brief: as §1
[13] = Lipophilicity, log P of the compound; format: physicochemical; settings: octanol/water
[14] = Metabolic stability in human liver microsomes assessed as compound remaining at […] after 30 mins by HPLC-MS/MS analysis in presence of NADPH; format: ADME; settings: read-out: Stability
[15] = Metabolic stability in BALB/c mouse liver microsomes assessed as compound remaining at […] after 30 mins by HPLC-MS/MS analysis in presence of NADPH; format: ADME; settings: read-out: Stability
[16] = Elimination half life in C57Bl/6 mouse at 20 mg/kg, po; format: ADME, organism-based; settings: in vivo, read-out: beta t1/2 (converted)
Method in brief: (§3)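 C57Bl/6 mice, n = 3 per route. IV group dosed 5 mg/kg in DMSO, PEG, EtOH, PPG (2:6:1:7, v/v); tail-tip blood (20 µL) at 0.08, 0.5, 1, 3, 7 and 24 h. Oral group received a single 20 mg/kg gavage as a suspension in 0.5% HPMC in water; blood at 0.5, 1, 3, 5 and 24 h. Whole-blood LC–MS/MS (10–5000 ng/mL) after methanol protein precipitation; non-compartmental analysis.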

[17] = Elimination half life in C57Bl/6 mouse at 5 mg/kg, iv; format: ADME, organism-based; settings: in vivo, read-out: beta t1/2 (converted); method in brief: as §3
[18] = Tmax in C57Bl/6 mouse at 20 mg/kg, po; format: ADME, organism-based; settings: in vivo; method in brief: as §3
[19] = Cmax in C57Bl/6 mouse at 20 mg/kg, po; format: ADME, organism-based; parameters: dose 20 mg/kg, route oral; settings: in vivo; method in brief: as §3
[20] = Cmax in C57Bl/6 mouse at 5 mg/kg, iv; format: ADME, organism-based; parameters: dose 5 mg/kg, route intravenous; settings: in vivo; method in brief: as §3
[21] = Volume of distribution in C57Bl/6 mouse at 5 mg/kg, iv; format: ADME, organism-based; settings: in vivo; method in brief: as §3
[22] = Total clearance in C57Bl/6 mouse at 5 mg/kg, iv; format: ADME, organism-based; settings: in vivo; method in brief: as §3
Mus musculus [23] = test: AUC in C57Bl/6 mouse at 20 mg/kg, po; format: ADME, organism-based; settings: in vivo; method in brief: as §3
Mus musculus [24] = test: AUC in C57Bl/6 mouse at 5 mg/kg, iv; format: ADME, organism-based; settings: in vivo; method in brief: as §3
[25] = Oral bioavailability in C57Bl/6 mouse at 20 mg/kg; format: ADME, organism-based; settings: in vivo; method in brief: as §3
Plasmodium berghei [26] = test: Antimalarial activity against GFP-transfected Plasmodium berghei ANKA infected in mouse assessed as reduction in parasitemia at 50 mg/kg, po by flow cytometric analysis relative to control; format: functional; parameters: scale not given: the % may be the effect or the level left
Plasmodium berghei [27] = test: Antimalarial activity against GFP-transfected Plasmodium berghei ANKA infected in mouse assessed as mean survival days at 50 mg/kg, po; format: functional; method in brief: as §1
Plasmodium berghei [28] = test: Antimalarial activity against GFP-transfected Plasmodium berghei ANKA infected in mouse assessed as cure rate at 50 mg/kg, po qd administered for 4 days measured over 30 days; format: functional, organism-based
Mus musculus [29] = test: Toxicity in mouse infected with GFP-transfected Plasmodium berghei ANKA at 50 mg/kg, po qd administered for 4 days measured over 30 days; format: organism-based; settings: in vivo, 720 h
Plasmodium berghei [30] = test: Antimalarial activity against GFP-transfected Plasmodium berghei ANKA infected in mouse assessed as cure rate at 10 mg/kg, po qd administered for 4 days measured over 30 days; format: functional, organism-based

## CCN(CC)CCCC(C)Nc1ccnc2cc(Cl)ccc12 (stereo unspecified) [CHLOROQUINE]
Plasmodium berghei [1]
  Activity: 99.9%
Plasmodium berghei [2]
  MSD: 16 days
Plasmodium berghei [3]
  MSD: 24 days

## CCN(CC)Cc1cc(Nc2ccnc3cc(Cl)ccc23)ccc1O [AMODIAQUINE]
Plasmodium falciparum [4]
  IC50: 5 nM
Plasmodium falciparum [5]
  IC50: 8 nM
Plasmodium falciparum [6]
  Ratio IC50: 1.6
Plasmodium falciparum [7]
  IC50: 4 nM
Plasmodium falciparum [8]
  Ratio IC50: 2.5
CHO
  IC50: 147000 nM
[9]
  selectivity ratio: 36800
[10]
  IC50: 43500 nM
Plasmodium berghei [11]
  Activity: 99.9%
Plasmodium berghei [1]
  Activity: 100%
Plasmodium berghei [12]
  MSD: >30 days
Plasmodium berghei [2]
  MSD: >30 days

## Clc1ccc2c(Nc3ccc4oc(NCCCN5CCCCC5)nc4c3)ccnc2c1
Plasmodium falciparum [5]
  IC50: 39 nM
Plasmodium falciparum [7]
  IC50: 10 nM
Plasmodium falciparum [8]
  Ratio IC50: 3.9
CHO
  IC50: 10600 nM
[9]
  selectivity ratio: 1060
[10]
  IC50: 105000 nM
[13]
  logP: 4.16
[14]
  remaining at 0.5 h: 70%
[15]
  remaining at 0.5 h: 49%
[16]
  half-life: 10.9 h
[17]
  half-life: 10 h
[18]
  Tmax: 2.9 h
[19]
  Cmax: 1010 nM
[20]
  Cmax: 2740 nM
[21]
  Vd: 24.5 L/kg
[22]
  clearance: 28.3 mL/min/kg
Mus musculus [23]
  AUC: 1020 (umol/L).min
Mus musculus [24]
  AUC: 454 (umol/L).min
[25]
  bioavailability: 56%
Plasmodium berghei [11]
  Activity: 99.8%
Plasmodium berghei [26]
  Activity: 99.5%
Plasmodium berghei [1]
  Activity: 99.8%
Plasmodium berghei [12]
  MSD: >30 days
Plasmodium berghei [27]
  MSD: 14 days
Plasmodium berghei [2]
  MSD: 15.7 days
Plasmodium berghei [28]
  Activity: Active

## CN(C)CCNc1nc2cc(Nc3ccnc4cc(Cl)ccc34)ccc2o1
Plasmodium falciparum [5]
  IC50: 42 nM
Plasmodium falciparum [7]
  IC50: 12 nM
Plasmodium falciparum [8]
  Ratio IC50: 3.5
CHO
  IC50: 7590 nM
[9]
  selectivity ratio: 633
[10]
  IC50: 363000 nM
[13]
  logP: 3.38
[14]
  remaining at 0.5 h: > 99%
[15]
  remaining at 0.5 h: > 99%
Plasmodium berghei [11]
  Activity: 99.8%
Plasmodium berghei [26]
  Activity: 99.5%
Plasmodium berghei [1]
  Activity: 99.9%
Plasmodium berghei [12]
  MSD: 29.3 days
Plasmodium berghei [27]
  MSD: 13.7 days
Plasmodium berghei [2]
  MSD: 24 days

## Clc1ccc2c(Nc3ccc4[nH]c(NCCN5CCOCC5)nc4c3)ccnc2c1
Plasmodium falciparum [4]
  IC50: 189 nM
Plasmodium falciparum [5]
  IC50: 742 nM
Plasmodium falciparum [6]
  Ratio IC50: 3.93

## Clc1ccc2c(Nc3ccc4oc(NCCN5CCCC5)nc4c3)ccnc2c1
Plasmodium falciparum [6]
  Ratio IC50: 2.75
Plasmodium falciparum [7]
  IC50: 15 nM
Plasmodium falciparum [8]
  Ratio IC50: 3.73
CHO
  IC50: 4900 nM
[9]
  selectivity ratio: 327
[10]
  IC50: 91500 nM
[14]
  remaining at 0.5 h: 62%
[15]
  remaining at 0.5 h: 81%
Plasmodium berghei [11]
  Activity: 99.8%
Plasmodium berghei [26]
  Activity: 99.5%
Plasmodium berghei [1]
  Activity: 99.8%
Plasmodium berghei [12]
  MSD: >30 days
Plasmodium berghei [27]
  MSD: 23.3 days
Plasmodium berghei [2]
  MSD: >30 days
Plasmodium berghei [28]
  Activity: Active
Mus musculus [29]
  Activity: Non-toxic
Plasmodium berghei [30]
  Activity: Active
